In assay [1] the target is T1, Inhibitor of nuclear factor kappa-B kinase subunit beta (Homo sapiens, UniProt O14920).
T1 sequence (O14920 whole entry): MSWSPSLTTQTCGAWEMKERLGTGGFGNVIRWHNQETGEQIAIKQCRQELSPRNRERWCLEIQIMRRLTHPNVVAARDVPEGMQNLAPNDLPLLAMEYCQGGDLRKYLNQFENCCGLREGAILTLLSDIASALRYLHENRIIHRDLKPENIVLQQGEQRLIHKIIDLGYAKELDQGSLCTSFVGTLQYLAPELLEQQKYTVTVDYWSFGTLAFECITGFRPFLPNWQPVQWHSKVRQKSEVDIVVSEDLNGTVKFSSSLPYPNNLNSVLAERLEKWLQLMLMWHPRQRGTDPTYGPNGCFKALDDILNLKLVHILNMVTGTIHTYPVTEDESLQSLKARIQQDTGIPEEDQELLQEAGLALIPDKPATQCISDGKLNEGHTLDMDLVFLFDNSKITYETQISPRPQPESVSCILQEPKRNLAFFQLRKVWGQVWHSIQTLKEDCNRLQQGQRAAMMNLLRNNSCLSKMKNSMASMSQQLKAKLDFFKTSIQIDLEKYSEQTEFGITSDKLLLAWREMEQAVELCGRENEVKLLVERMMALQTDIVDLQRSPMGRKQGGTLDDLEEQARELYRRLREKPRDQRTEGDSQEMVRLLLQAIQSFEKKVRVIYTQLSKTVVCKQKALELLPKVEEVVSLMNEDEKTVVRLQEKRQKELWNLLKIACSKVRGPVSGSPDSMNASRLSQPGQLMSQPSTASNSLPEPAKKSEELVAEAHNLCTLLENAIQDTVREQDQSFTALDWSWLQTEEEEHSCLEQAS
As to the kind of experiment: Inhibition of recombinant IKK2 expressed in Bac-to Bac baculovirus system.

The target in assay [2] is T2, Glycogen synthase kinase-3 beta (Homo sapiens, UniProt P49841). As to the kind of experiment: Inhibition of GSK3-beta in human SH-Sy5Y cells assessed as reduction of amyloid beta (25-35)-induced Tau hyperphosphorylation at Ser396 at 10 uM treated 1 hr before amyloid beta (25-35) challenge measured after 6 hrs by Western blotting. The assay is classed as cell-based. An outline of the steps:
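SH-SY5Y cells from ATCC kept in 1:1 DMEM:Ham's F12 with 10% FBS and penicillin/streptomycin under 5% CO2. Grown to about 80% confluence and serum-starved 12 h. Inhibitor added for 1 h, then amyloid beta 25–35 for 6 h. Lysed in SDS loading buffer and run on 10% SDS-PAGE. Western blot on PVDF with rabbit anti-Tau pS396 and ECL detection.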
Target sequence in this assay (P49841 whole entry, looked up): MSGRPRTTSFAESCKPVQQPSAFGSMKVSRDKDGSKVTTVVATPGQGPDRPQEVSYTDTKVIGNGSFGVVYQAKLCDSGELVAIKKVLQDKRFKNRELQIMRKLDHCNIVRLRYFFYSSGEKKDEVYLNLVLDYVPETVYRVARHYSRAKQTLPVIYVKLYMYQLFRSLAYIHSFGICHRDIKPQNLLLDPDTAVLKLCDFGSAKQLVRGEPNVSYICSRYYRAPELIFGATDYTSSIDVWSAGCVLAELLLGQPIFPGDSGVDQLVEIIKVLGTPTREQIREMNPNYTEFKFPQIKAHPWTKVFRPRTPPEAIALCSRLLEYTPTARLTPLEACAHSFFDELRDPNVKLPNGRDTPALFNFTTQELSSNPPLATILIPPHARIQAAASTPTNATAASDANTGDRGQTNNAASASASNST
(A western blot detects proteins with antibodies after separation by electrophoresis.)

Assay [3] deals with Dual specificity mitogen-activated protein kinase kinase 1 (Homo sapiens, UniProt Q02750). As to the kind of experiment: Inhibition of recombinant MEK1 expressed in Escherichia coli.
Assay [4] deals with T2, Glycogen synthase kinase-3 beta. As to the kind of experiment: Inhibition of recombinant GST-GSK3beta expressed in Escherichia coli BL21 (DE3).
Target sequence in this assay (P49841 whole entry): as the sequence (P49841 whole entry, looked up) above
The target of assay [5] is T3, Protein kinase C epsilon type (Homo sapiens, UniProt Q02156).
T3 sequence (Q02156 whole entry): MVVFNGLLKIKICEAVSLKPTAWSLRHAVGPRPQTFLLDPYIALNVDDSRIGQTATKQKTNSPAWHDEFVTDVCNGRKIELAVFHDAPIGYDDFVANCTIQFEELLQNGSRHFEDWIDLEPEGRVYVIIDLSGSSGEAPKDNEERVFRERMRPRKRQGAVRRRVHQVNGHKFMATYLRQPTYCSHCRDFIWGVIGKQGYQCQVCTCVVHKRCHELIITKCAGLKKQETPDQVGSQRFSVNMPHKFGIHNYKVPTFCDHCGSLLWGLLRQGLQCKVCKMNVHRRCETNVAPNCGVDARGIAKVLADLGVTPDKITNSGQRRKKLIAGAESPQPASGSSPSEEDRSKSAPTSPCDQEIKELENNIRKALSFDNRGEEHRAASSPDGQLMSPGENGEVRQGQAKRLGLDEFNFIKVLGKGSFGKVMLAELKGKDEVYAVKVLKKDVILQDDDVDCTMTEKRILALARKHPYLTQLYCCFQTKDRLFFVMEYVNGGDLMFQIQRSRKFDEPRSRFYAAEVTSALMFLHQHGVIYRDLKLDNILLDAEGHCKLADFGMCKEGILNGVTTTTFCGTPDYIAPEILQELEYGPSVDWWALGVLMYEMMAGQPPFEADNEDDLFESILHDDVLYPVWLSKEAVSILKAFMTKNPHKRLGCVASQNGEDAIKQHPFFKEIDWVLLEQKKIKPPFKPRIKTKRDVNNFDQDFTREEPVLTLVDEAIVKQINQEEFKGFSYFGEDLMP
As to the kind of experiment: Inhibition of recombinant PKCE expressed in Bac-to Bac baculovirus system.

In the next assay the target is T4, Aurora kinase A (Homo sapiens, UniProt O14965).
T4 sequence (O14965 whole entry): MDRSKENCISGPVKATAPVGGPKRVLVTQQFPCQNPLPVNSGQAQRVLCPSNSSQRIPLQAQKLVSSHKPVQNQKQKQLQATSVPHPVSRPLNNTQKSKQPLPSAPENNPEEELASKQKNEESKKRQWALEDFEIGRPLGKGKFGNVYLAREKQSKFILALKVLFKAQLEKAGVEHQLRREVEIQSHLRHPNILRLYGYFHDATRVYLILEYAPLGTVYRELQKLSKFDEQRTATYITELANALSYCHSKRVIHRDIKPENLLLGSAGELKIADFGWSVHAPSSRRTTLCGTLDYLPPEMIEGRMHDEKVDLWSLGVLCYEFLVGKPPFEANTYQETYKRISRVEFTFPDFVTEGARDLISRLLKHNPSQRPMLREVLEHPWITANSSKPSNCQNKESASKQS
As to the kind of experiment: Inhibition of recombinant Aurora A expressed in Escherichia coli.

Assay [6] has as its target Mitogen-activated protein kinase 3 (Homo sapiens, UniProt P27361). As to the kind of experiment: Inhibition of recombinant ERK1 expressed in Escherichia coli.

One may read the IC50 as the concentration needed to halve the response being measured.

Active and inactive are the calls of the source. The calls are words filed in the database; no cut-off is given here.

Sequence of Dual specificity mitogen-activated protein kinase kinase 1 (Q02750 whole entry): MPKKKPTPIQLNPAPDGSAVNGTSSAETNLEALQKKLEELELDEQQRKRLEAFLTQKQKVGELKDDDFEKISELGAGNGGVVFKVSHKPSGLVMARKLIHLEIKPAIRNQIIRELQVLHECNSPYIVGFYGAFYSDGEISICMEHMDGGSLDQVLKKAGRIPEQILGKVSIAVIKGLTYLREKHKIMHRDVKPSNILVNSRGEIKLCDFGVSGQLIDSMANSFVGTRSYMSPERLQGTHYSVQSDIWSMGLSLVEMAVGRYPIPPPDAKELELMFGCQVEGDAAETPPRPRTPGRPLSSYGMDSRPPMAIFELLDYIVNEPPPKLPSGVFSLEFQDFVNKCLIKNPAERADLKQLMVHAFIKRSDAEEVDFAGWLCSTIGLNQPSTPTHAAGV
Sequence of Mitogen-activated protein kinase 3 (P27361 whole entry): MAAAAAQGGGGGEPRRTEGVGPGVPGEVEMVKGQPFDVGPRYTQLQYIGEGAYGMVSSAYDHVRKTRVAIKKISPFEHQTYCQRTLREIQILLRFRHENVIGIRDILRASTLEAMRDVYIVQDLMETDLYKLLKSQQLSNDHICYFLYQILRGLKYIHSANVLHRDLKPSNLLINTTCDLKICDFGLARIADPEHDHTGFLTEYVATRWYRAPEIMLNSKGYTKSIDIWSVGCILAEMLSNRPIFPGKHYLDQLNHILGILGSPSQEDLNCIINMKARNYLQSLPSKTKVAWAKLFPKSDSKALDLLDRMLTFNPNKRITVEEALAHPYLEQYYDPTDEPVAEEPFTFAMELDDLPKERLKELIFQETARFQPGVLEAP

Consider `O=C1NC(=O)C(n2ccc3ncccc32)=C1c1cn(CCn2ccnc2)c2ccccc12`, for which the IC50 in assay [1] is greater than 40 µM; in assay [3] it was greater than 40 µM; in assay [4], 0.26 µM; in assay [5] it was greater than 40 µM; on Aurora kinase A, greater than 40 µM; in assay [6], greater than 40 µM. Further, the outcome in assay [2] was inactive.

For the molecule `O=C1NC(=O)C(n2ccc3ncccc32)=C1c1cn(CCCn2ccnc2)c2cc(Br)ccc12`, the outcome in assay [2] was inactive. The IC50 in assay [4] stood at 0.95 µM.

Turning to `CN(C)CCCn1cc(C2=C(n3ccc4ncccc43)C(=O)NC2=O)c2ccc(F)cc21`, the IC50 in assay [4] turned out to be 12.4 µM.

For `Cn1cc(C2=C(c3cn(CCCn4ccnc4)c4ccccc34)C(=O)NC2=O)c2ncccc21`, the IC50 in assay [4] worked out at 0.66 µM.

Turning to `O=C1NC(=O)C(n2ccc3ncccc32)=C1c1cn(CCCCn2ccnc2)c2ccccc12`, in assay [2], the outcome was inactive. Also, the IC50 in assay [4] turned out to be 0.85 µM.

Consider `O=C1NC(=O)C(n2ccc3ncccc32)=C1c1cn(CCCn2ccnc2)c2cc(F)ccc12`, for which the IC50 in assay [4] is 0.31 µM.

Consider `COc1ccc2c(c1)c(C1=C(n3ccc4ncccc43)C(=O)NC1=O)cn2CCCN(C)C`, for which, in assay [4], the IC50 was 22.5 µM.

Turning to `CN(C)CCCn1cc(C2=C(n3ccc4ncccc43)C(=O)NC2=O)c2ccc(Br)cc21`, the IC50 in assay [4] is 2.26 µM.

As for `Cn1cc(C2=C(c3cn(CCN4CCOCC4)c4ccccc34)C(=O)NC2=O)c2ncccc21`, in assay [4], the 50% inhibitory concentration (IC50) was 0.9 µM.

In the case of `CN(C)CCCn1cc(C2=C(n3ccc4ncccc43)C(=O)NC2=O)c2ccccc21`, in assay [4], the IC50 amounted to 13.6 µM.

Consider `O=C1NC(=O)C(n2ccc3ncccc32)=C1c1c[nH]c2ccccc12`, for which the IC50 in assay [4] stood at 30.6 µM.

`O=C1NC(=O)C(n2ccc3ncccc32)=C1c1cn(CCCN2CCOCC2)c2ccccc12`: in assay [4], the IC50 was found to be 1.79 µM.

On to `Cn1cc(C2=C(c3cn(CCCN4CCOCC4)c4ccccc34)C(=O)NC2=O)c2ncccc21`, for which the IC50 in assay [1] is greater than 40 µM; in assay [3] it was greater than 40 µM; in assay [4], 0.76 µM; in assay [5] it was greater than 40 µM; on Aurora kinase A it was greater than 40 µM; in assay [6], greater than 40 µM. Also, in assay [2], the result was Active.

`COc1ccc2c(c1)c(C1=C(n3ccc4ncccc43)C(=O)NC1=O)cn2CCCn1ccnc1`: in assay [2], the outcome was inactive. Also, the IC50 in assay [4] was 0.48 µM.

For the molecule `O=C1C(c2cn(CCCn3ccnc3)c3ccccc23)=C(n2ccc3ncccc32)C(=O)N1c1ccccc1`, in assay [4], the IC50 is greater than 73.3 µM.

For `O=C1NC(=O)C(n2ccc3ncccc32)=C1c1cn(CCCn2ccnc2)c2ccccc12`, the IC50 in assay [4] is 0.55 µM.

In the case of `Cn1cc(C2=C(c3cn(CCCO)c4ccccc34)C(=O)NC2=O)c2ncccc21`, in assay [4], the IC50 was determined as 1.14 µM.

On to `O=C1NC(=O)C(n2ccc3ncccc32)=C1c1cn(CCCn2ccnc2)c2ccc(Br)cc12`, for which the IC50 is greater than 40 µM in assay [1]; greater than 40 µM in assay [3]; 0.14 µM in assay [4]; greater than 40 µM in assay [5]; greater than 40 µM at Aurora kinase A; greater than 40 µM in assay [6]. For the same molecule, in assay [2], the outcome was Active.

Turning to `O=C1NC(=O)C(n2ccc3ncccc32)=C1c1cn(CCCN2CCCCC2)c2ccccc12`, the IC50 in assay [4] was 12.4 µM.

The values above are taken from ChEMBL document CHEMBL1152957, “Synthesis and biological evaluation of novel 4-azaindolyl-indolyl-maleimides as glycogen synthase kinase-3beta (GSK-3beta) inhibitors” (Bioorg Med Chem, 2009).
